Series [1] has as its target T1, G-protein coupled receptor (Canis lupus familiaris) (UniProt Q2A652).
T1 sequence (whole entry): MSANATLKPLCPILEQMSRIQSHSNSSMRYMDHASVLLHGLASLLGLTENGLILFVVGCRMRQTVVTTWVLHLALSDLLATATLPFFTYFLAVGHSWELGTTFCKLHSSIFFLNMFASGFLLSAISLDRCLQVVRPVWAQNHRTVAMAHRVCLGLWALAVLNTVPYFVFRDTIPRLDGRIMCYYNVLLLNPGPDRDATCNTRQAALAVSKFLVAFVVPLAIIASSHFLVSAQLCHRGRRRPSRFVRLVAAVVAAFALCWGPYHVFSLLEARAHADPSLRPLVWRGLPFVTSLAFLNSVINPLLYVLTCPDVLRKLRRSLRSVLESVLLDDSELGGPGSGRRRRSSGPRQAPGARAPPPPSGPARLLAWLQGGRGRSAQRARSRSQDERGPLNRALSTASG
Description: Antagonist activity at dog CRTH2 receptor assessed as inhibition of calcium flux by cell-based FLIPR assay. Type of series: functional. (In general: Calcium flux is commonly read through the fluorescence of an indicator in the cells.)

Series [2] deals with T2, Chemoattractant receptor-homologous molecule expressed on Th2 cells (Cavia porcellus) (UniProt Q56D28).
T2 sequence (whole entry): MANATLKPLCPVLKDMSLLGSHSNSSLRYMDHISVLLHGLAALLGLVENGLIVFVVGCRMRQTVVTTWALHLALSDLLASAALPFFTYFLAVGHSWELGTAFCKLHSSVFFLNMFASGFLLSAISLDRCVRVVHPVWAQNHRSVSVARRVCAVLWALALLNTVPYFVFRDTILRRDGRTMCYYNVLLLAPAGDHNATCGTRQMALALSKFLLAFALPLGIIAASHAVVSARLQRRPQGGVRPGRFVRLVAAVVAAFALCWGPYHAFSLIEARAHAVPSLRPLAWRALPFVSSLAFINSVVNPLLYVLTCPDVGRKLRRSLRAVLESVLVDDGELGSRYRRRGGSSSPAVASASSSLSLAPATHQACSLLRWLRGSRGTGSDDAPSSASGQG
Description: Antagonist activity at guinea pig CRTH2 receptor assessed as inhibition of calcium flux by cell-based FLIPR assay. Format: functional.

Series [3] concerns the target T3, Prostaglandin D2 receptor 2 (Mus musculus) (UniProt Q9Z2J6).
T3 sequence (whole entry): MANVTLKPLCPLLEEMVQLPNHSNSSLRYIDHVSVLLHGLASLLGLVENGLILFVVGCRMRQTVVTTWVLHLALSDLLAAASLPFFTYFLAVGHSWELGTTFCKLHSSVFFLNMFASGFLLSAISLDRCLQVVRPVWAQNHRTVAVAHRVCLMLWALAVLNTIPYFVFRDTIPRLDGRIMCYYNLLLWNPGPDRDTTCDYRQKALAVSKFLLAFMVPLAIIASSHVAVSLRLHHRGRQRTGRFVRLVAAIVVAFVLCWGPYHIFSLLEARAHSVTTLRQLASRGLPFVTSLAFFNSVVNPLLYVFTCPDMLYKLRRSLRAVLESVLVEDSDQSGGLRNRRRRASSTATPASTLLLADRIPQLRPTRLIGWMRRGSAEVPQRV
Description: Antagonist activity at mouse CRTH2 receptor assessed as inhibition of calcium flux by cell-based FLIPR assay. Type of series: functional.

Series [4] can be described thus: Protein binding in plasma (unknown origin). Type of series: ADME, cell-free. To be noted: read-out: PPB.
For series [5], the target named is T4, Prostaglandin G/H synthase 1 (Ovis aries) (UniProt P05979).
T4 sequence (whole entry): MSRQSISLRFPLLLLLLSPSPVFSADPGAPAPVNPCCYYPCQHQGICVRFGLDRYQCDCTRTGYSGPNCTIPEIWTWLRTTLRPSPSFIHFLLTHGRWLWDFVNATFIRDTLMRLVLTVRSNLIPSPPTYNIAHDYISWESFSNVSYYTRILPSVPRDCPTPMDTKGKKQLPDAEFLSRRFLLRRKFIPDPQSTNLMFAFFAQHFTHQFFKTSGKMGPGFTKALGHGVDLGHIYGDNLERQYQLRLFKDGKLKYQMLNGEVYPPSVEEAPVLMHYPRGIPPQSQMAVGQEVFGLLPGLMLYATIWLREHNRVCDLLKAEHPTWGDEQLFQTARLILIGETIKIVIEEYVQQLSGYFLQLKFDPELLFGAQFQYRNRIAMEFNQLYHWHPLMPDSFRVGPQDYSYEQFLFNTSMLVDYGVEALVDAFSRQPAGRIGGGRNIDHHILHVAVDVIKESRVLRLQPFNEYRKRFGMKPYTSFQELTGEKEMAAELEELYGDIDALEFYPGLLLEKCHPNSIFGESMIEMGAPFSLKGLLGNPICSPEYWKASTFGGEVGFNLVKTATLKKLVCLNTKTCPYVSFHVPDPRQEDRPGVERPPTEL
Description: […] at ovine COX-1 at 10 uM relative to control. Further details: scale not given: the % may be the effect or the level left. An outline of the steps:
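Ovine COX-1 activity measured with a commercial kit, following the manufacturer's protocol. Compounds were tested in duplicate at 10 μM final concentration. Activity is expressed as inhibition relative to control.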

The species entered for another series is Homo sapiens. In words: Selectivity factor, ratio of IC50 for recombinant human prostanoid DP1 receptor to IC50 for recombinant human CRTH2 receptor. Put shortly: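 hDP₁ IC₅₀ came from competitive [³H]PGD₂ binding on CHO cells stably overexpressing recombinant hDP₁. hCRTh2 IC₅₀ came from [³H]PGD₂ (2.5 nM) displacement on membranes of HEK-293 cells stably expressing hCRTh2, incubated 90 min at room temperature, filtered and counted. f_Sel = IC₅₀(hDP₁)/IC₅₀(hCRTh2).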

Series [6] has as its target T5, Prostaglandin D2 receptor 2 (Homo sapiens) (UniProt Q9Y5Y4).
T5 sequence (whole entry): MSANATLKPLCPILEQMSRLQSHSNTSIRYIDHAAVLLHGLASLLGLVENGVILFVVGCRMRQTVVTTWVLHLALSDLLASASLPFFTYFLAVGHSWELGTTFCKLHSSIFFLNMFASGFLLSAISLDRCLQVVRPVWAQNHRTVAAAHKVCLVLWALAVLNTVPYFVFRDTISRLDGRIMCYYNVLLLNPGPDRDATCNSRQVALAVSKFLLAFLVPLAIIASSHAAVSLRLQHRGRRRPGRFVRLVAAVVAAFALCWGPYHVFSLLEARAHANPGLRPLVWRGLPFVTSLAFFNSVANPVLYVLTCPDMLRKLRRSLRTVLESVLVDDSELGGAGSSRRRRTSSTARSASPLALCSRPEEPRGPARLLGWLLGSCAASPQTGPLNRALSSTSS
Description: Selectivity factor, ratio of IC50 for recombinant human CRTH2 receptor in presence of human serum albumin to IC50 for recombinant human CRTH2 receptor in absence of human serum albumin. An outline of the steps: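 Competitive [³H]PGD₂ (2.5 nM) displacement on membranes from HEK-293 cells stably expressing hCRTh2. Buffer C was 50 mM Tris, pH 7.4, 100 mM NaCl, 1 mM EDTA and 0.1% BSA, run with or without 0.5% HSA. Membrane was 80 μg protein/well, incubated 90 min at room temperature, then filtered and counted by scintillation. Nonspecific binding was taken with 10 μM PGD₂. f_HSA = IC₅₀(HSA)/IC₅₀(buffer).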

Structures are written as SMILES. Active and inactive are the calls of the source. No cut-off for these calls is given here.

Take `O=C(O)Cn1c2c(c3cc(Cl)ccc31)CN(C(=O)c1cccc3ccccc13)CC2`: the inhibition entry in series [1], in series [2] and in series [3] was “Active” throughout. In addition, the fraction unbound in series [4] was below 0.03. Moreover, in series [5], the Activity was below 30%. Further, the Ratio IC50 in the series listed under Homo sapiens came to 230; in series [6], 16.

Turning to `O=C(O)Cn1c2c(c3cc(F)cc(Cl)c31)CN(C(=O)c1cccc(Cl)c1)CC2`, the inhibition entry in series [1], in series [2] and in series [3] was “Active” in each case. The fraction unbound in series [4] was below 0.03. The Activity in series [5] was below 30%. In addition, the values for the Ratio IC50 (in the series listed under Homo sapiens; in series [6]) were 22 and 1, respectively.

For `O=C(O)Cn1c2c(c3cc(F)ccc31)CN(C(=O)c1cccc3ccccc13)CC2` [SETIPIPRANT], in series [1], the inhibition entry was “inactive”. Also, the fraction unbound in series [4] is below 0.03. Also, the Activity in series [5] is below 30%. Also, the Ratio IC50 in the series filed under Homo sapiens was 215; in series [6], 57.

For the compound `CC(C)c1ccc2c(c1)c1c(n2CC(=O)O)CCN(C(=O)c2ccccc2)C1`, the inhibition result in series [1], in series [2] and in series [3] was “Active” in each case. Also, the fraction unbound in series [4] was below 0.03. In addition, in series [5], the Activity is below 30%.

In the case of `O=C(O)Cn1c2c(c3cc(F)ccc31)CN(C(=O)c1cccc(Cl)c1)CC2`, the inhibition result in series [1] is “inactive”. Also, the fraction unbound in series [4] was below 0.03. In series [5], the Activity is below 30%. Further, the Ratio IC50 is above 1100 in the series filed under Homo sapiens and 7 in series [6].

As for `O=C(O)Cn1c2c(c3ccccc31)CN(C(=O)C1CCCCC1)CC2`, the inhibition result in series [1], in series [2] and in series [3] was “Active” each time. For the same compound, in series [4], the fraction unbound is below 0.03. In addition, the Activity in series [5] was below 30%.

As to `Cc1ccc2c(c1)c1c(n2CC(=O)O)CCN(C(=O)c2cccc3ccccc23)C1`, the inhibition entry in series [1], in series [2] and in series [3] was “Active” each time. Moreover, the fraction unbound in series [4] was below 0.03. Moreover, the Activity in series [5] is below 30%. Moreover, the Ratio IC50 came out at 540 in the series filed under Homo sapiens and 38 in series [6].

In the case of `CCc1ccc(-c2ccc(C(=O)N3CCc4c(c5ccccc5n4CC(=O)O)C3)cc2)cc1`, the inhibition result in series [1], in series [2] and in series [3] was “Active” throughout. Also, the fraction unbound in series [4] is below 0.03. The compound further registered an Activity in series [5] below 30%. For the same compound, the Ratio IC50 in the series listed under Homo sapiens came out at 195; in series [6] it was 2.

Take `O=C(O)Cn1c2c(c3ccccc31)CN(C(=O)c1cccc3ccccc13)CC2`: the inhibition entry in series [1] was “inactive”. Moreover, the fraction unbound in series [4] is below 0.03. In addition, the Activity in series [5] is below 30%. Besides, the Ratio IC50 turned out to be 87 in the series filed under Homo sapiens and 47 in series [6].

As to `O=C(O)Cn1c2c(c3ccccc31)CN(C(=O)c1cccc(Cl)c1)CC2`, the inhibition entry in series [1], in series [2] and in series [3] was “Active” throughout. Moreover, in series [4], the fraction unbound is below 0.03. In series [5], this compound gave an Activity below 30%. The figures for the Ratio IC50 (in the series listed under Homo sapiens; in series [6]) were above 1000 and 3, respectively.

As for `O=C(O)Cn1c2c(c3cc(F)ccc31)CN(C(=O)c1cccs1)CC2`, the inhibition entry in series [1], in series [2] and in series [3] was “Active” in each case. Moreover, the fraction unbound in series [4] was below 0.03. This compound displayed an Activity in series [5] below 30%. The results for the Ratio IC50 (in the series filed under Homo sapiens; in series [6]) were above 2500 and 3, respectively.

With `CCc1ccc(-c2ccc(C(=O)N3CCc4c(c5cccc(Cl)c5n4CC(=O)O)C3)cc2)cc1`, the inhibition entry in series [1], in series [2] and in series [3] was “Active” each time. The fraction unbound in series [4] is below 0.03. Besides, in series [5], the Activity was below 30%. The Ratio IC50 in the series filed under Homo sapiens was 5.2; in series [6] it was 4.

As for `COc1ccc2c(c1)c1c(n2CC(=O)O)CCN(C(=O)c2ccccc2)C1`, the inhibition entry in series [1], in series [2] and in series [3] was “Active” throughout. Moreover, the fraction unbound in series [4] is below 0.03. Further, in series [5], the Activity is below 30%.

In the case of `O=C(O)Cn1c2c(c3cc(F)ccc31)CN(C(=O)Cc1c[nH]c3ccccc13)CC2`, the inhibition entry in series [1], in series [2] and in series [3] was “Active” in each case. Also, the fraction unbound in series [4] is below 0.03. The Activity in series [5] was below 30%. For the same compound, the Ratio IC50 in the series listed under Homo sapiens is above 2000; in series [6], 7.

Regarding `O=C(O)Cn1c2c(c3cc(C(F)(F)F)ccc31)CN(C(=O)c1ccccc1)CC2`, the inhibition entry in series [1], in series [2] and in series [3] was “Active” in each case. Also, the fraction unbound in series [4] is below 0.03. The Activity in series [5] is below 30%. Besides, the values for the Ratio IC50 (in the series filed under Homo sapiens; in series [6]) were above 1100 and 6, respectively.

In the case of `O=C(O)Cn1c2c(c3cc(F)cc(Cl)c31)CN(C(=O)c1cccc3ccccc13)CC2`, the inhibition result in series [1], in series [2] and in series [3] was “Active” each time. Moreover, the fraction unbound in series [4] is below 0.03. The same compound yielded an Activity in series [5] below 30%. In addition, the Ratio IC50 in the series filed under Homo sapiens was 4.1; in series [6] it was 7.

(Values after ChEMBL document CHEMBL2385063, “Identification of 2-(2-(1-naphthoyl)-8-fluoro-3,4-dihydro-1H-pyrido[4,3-b]indol-5(2H)-yl)acetic acid (setipiprant/ACT-129968), a potent, selective, and orally bioavailable chemoattractant receptor-homologous molecule expressed on Th2 cells (CRTH2) antagonist” (J Med Chem, 2013).)
